Source: PMC7437931 (Journal of medicinal chemistry, 2020)
*1 amine or outer side, *2 acyl side, *3 side chain or, on linkers, in order; H or OH if unused. Where a SMILES comes first, the peptide text is derived from it. Bridges are numbered along the chain shown (N, C = ends). Triazole bridges read from a SMILES are 1,4-linked. [ ]: non-standard residue; d: D form. The star is where a group is joined. RhodamineB = CCN(CC)c1ccc2c(-c3ccccc3C(=O)*)c3ccc(=[N+](CC)CC)cc-3oc2c1; Lys(N3) = [N-]=[N+]=NCCCC[C@H](N)C(=O)O; NMeGABA = CN(CCCC(=O)[*:2])[*:1]; Pra = C#CC[C@H](N)C(=O)O

Experiments:
[1] = biological target: Fluo-epitope (fluorescein-labeled D570-A583 epitope of proMMP2) (human); assay: FRET or BRET
[2] = biological target: D570-A583 epitope of proMMP2 (Fluo-epitope) (Homo sapiens, UniProt P08253); assay: FRET binding assay; conditions: 100 nM Fluo-epitope, varying Rhod-peptide
In short: (§1)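 Fluorescein-labelled epitope held at 100 nM final and mixed with a concentration series of rhodamine-tagged cyclic peptide. Mixtures were incubated 30 min, then FRET intensity was read on a microplate reader. Each point used individually prepared triplicate samples.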

[3] = tested on: Fluo-M5 (middle segment scrambled epitope); assay: FRET binding assay with partially scrambled epitope M5; conditions: 100 nM Fluo-epitope variation
In short: as §1

[4] = tested on: Fluo-C5 (C-terminal scrambled epitope); assay: FRET binding assay with partially scrambled epitope C5; conditions: 100 nM Fluo-epitope variation
In short: as §1

[5] = tested on: Fluo-N5 (N-terminal scrambled epitope); assay: FRET binding assay with partially scrambled epitope N5; conditions: 100 nM Fluo-epitope variation
In short: as §1

Q: How did the Kd [1] turn out when cy(WPHPY) (peptide) was run?
A: Its Kd is 1 nM.

Q: How did the “binding affinity to the epitope (FRET)” value [2] turn out when `CCN(CC)c1ccc2c(-c3ccccc3C(=O)N(C)CCCC(=O)N[C@H]3Cc4cn(nn4)CCCC[C@@H](C(N)=O)NC(=O)[C@H](Cc4ccc(O)cc4)NC(=O)[C@@H]4CCCN4C(=O)[C@H](Cc4c[nH]cn4)NC(=O)[C@@H]4CCCN4C(=O)[C@H](Cc4c[nH]c5ccccc45)NC3=O)c3ccc(=[N+](CC)CC)cc-3oc2c1` [Rhod-cy(WPHPY)] (RhodamineB-[NMeGABA][Pra]WPHPY[Lys(N3)]-NH2; triazole 2-8; N-terminus assumed) was run?
A: Its value is “highest binding affinity”.

Q: And the “binding to scrambled epitope M5 (FRET)” value [3]?
A: Its value is “retained the binding affinity”.

Q: What about the “binding to scrambled epitope C5 (FRET)” value [4] of the same compound?
A: Its value is “not able to bind”.

Q: And the “binding to scrambled epitope N5 (FRET)” value [5]?
A: Its value is “retained the binding affinity”.
